From ChEMBL document CHEMBL1132160, “Structure-antiviral activity relationship in the series of pyrimidine and purine N-[2-(2-phosphonomethoxy)ethyl] nucleotide analogues. 1. Derivatives substituted at the carbon atoms of the base” (J Med Chem, 1999)
≈ marks a conversion by molar mass, not a printed value.

Columns and labels:
[1] = Inhibitory activity against murine sarcoma virus induced transformation of murine C3H/3T3 embryo fibroblasts; format: functional, Mus musculus
In short: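 Murine C3H/3T3 embryo fibroblasts were seeded at 5 × 10⁵ cells/mL. After 24 h they were infected with 80 focus-forming units of MSV for 90–120 min at 37 °C. The medium was then replaced with fresh medium containing various compound concentrations, and transformation was examined microscopically after 6 days.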

[2] = tested on: Human immunodeficiency virus 1; test: Inhibition of human immunodeficiency virus type 1 (HIV-1) induced cytopathogenicity in CEM cells; format: functional, organism-based; settings: Human immunodeficiency virus 1, CCRF-CEM
In short: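 CEM cells (~3 × 10⁵ cells/mL) were infected with 100 CCID50 of HIV-1 (IIIB)/mL and plated with dilutions of compound. After 4 days at 37 °C, giant cell formation was assessed microscopically.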

[3] = tested on: Human immunodeficiency virus 2; test: Inhibition of human immunodeficiency virus type 2 (HIV-2) induced cytopathogenicity in CEM cells; format: functional, organism-based; settings: Human immunodeficiency virus 2, CCRF-CEM
Human alphaherpesvirus 1 [4] = test: Inhibition of herpes simplex virus type 1 (HSV-1) F strain; format: functional, organism-based
In short: (§1)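 Confluent E6SM cell cultures were inoculated with 100 CCID50 of virus and allowed 1 h for adsorption. Residual virus was then removed, and the cells were incubated with test compound at 400, 200, 100, ... μg/mL. Viral cytopathicity was scored once it reached completion in untreated infected controls.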

Human alphaherpesvirus 1 [5] = test: Inhibitory activity against herpes simplex virus type 1 (HSV-1) KOS strain; format: functional, organism-based; in short: as §1
Human alphaherpesvirus 1 [6] = test: Inhibitory activity against herpes simplex virus type 1 (HSV-1) McIntyre strain; format: functional, organism-based; in short: as §1
[7] = Inhibitory activity against herpes simplex virus type 2 (HSV-2) 196 strain; format: functional; in short: as §1
Human alphaherpesvirus 2 [8] = test: Inhibitory activity against herpes simplex virus type 2 (HSV-2) Lyons strain; format: functional, organism-based; in short: as §1
Vaccinia virus = test: Inhibitory activity against vaccinia virus (VV); format: functional, organism-based; settings: Orthopoxvirus vaccinia
In short: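 Confluent E6SM cell cultures were inoculated with 100 CCID50 of virus and left for 1 h adsorption, then residual virus was removed. Cultures were incubated with test compound at serial concentrations (400, 200, 100, ... μg/mL). Virus-induced cytopathicity was scored once it reached completion in untreated infected control cultures.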

Cytomegalovirus [9] = test: Inhibitory activity against cytomegalovirus (CMV) AD 169 strain; format: functional, organism-based; settings: Human betaherpesvirus 5
In short: (§2)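 HEL cell cultures, grown to confluence, received 100 CCID50 of virus. After 1 h adsorption, the inoculum was removed and the cultures were incubated with serial concentrations of compound (400, 200, 100, ... μg/mL).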

Cytomegalovirus [10] = test: Inhibitory activity against cytomegalovirus (CMV) Davis strain; format: functional, organism-based; settings: Human betaherpesvirus 5; in short: as §2
Human alphaherpesvirus 2 [11] = test: Inhibitory activity against herpes simplex virus type 2 (HSV-2) G strain; format: functional, organism-based; in short: as §1
[12] = tested on: Human immunodeficiency virus 1; test: Inhibitory activity of compound against human immunodeficiency virus type 1 (HIV-1) induced cytopathogenicity in MT-4 cells; format: functional, organism-based; settings: Human immunodeficiency virus 1, MT4
In short: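 Human MT-4 cells (~4 × 10⁵ cells/mL) were infected with 100 CCID50 of HIV-1 (IIIB)/mL and seeded into wells containing compound dilutions. After 5 days at 37 °C, viable cells were counted by trypan blue exclusion in a blood cell counting chamber.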

[13] = tested on: Human immunodeficiency virus 2; test: Inhibitory activity against human immunodeficiency virus type 2 (HIV-2) induced cytopathogenicity in MT-4 cells; format: functional, organism-based; settings: Human immunodeficiency virus 2, MT4
Human alphaherpesvirus 1 [14] = test: Inhibitory activity against herpes simplex virus type 1 (HSV-1) F strain; format: functional, organism-based; in short: as §1
Human alphaherpesvirus 1 [15] = test: Inhibitory activity against herpes simplex virus type 1 (HSV-1) KOS strain.; format: functional, organism-based; in short: as §1
Human alphaherpesvirus 1 [16] = test: Iactivity against herpes simplex virus type 1 (HSV-1) McIntyre strain.; format: functional, organism-based; in short: as §1
Human alphaherpesvirus 2 [17] = test: Inhibitory activity against herpes simplex virus type 2 (HSV-2) 196 strain.; format: functional, organism-based; in short: as §1
Human alphaherpesvirus 2 [18] = test: Inhibitory activity against herpes simplex virus type 2 (HSV-2) G strain.; format: functional, organism-based; in short: as §1
E6SM = test: Inhibitory activity against herpes simplex virus type 2 (HSV-2) Lyons strain.; format: functional, cell-based, Homo sapiens; in short: as §1
Human alphaherpesvirus 1 [19] = test: Inhibitory activity against herpes simplex virus type 1 thymidine kinase (HSV-1 TK-) VMW 1837 strain.

| SMILES | EC50 [1] | EC50 [2] | EC50 [3] | EC50 (Human alphaherpesvirus 1 [4]) | EC50 (Human alphaherpesvirus 1 [5]) | EC50 (Human alphaherpesvirus 1 [6]) | EC50 [7] | EC50 (Human alphaherpesvirus 2 [8]) | EC50 (Vaccinia virus) | EC50 (Cytomegalovirus [9]) | EC50 (Cytomegalovirus [10]) | EC50 (Human alphaherpesvirus 2 [11]) | EC50 [12] | EC50 [13] | also measured |
| --- | --- | --- | --- | --- | --- | --- | --- | --- | --- | --- | --- | --- | --- | --- | --- |
| Nc1nc(=O)n(CCOCP(=O)(O)O)cc1Br | 19.2 µg/mL (≈ 58.5 µM) | > 100 µg/mL | > 100 µg/mL | 40 µg/mL (≈ 122 µM) | 20 µg/mL (≈ 61 µM) | 70 µg/mL (≈ 213 µM) | 100 µg/mL (≈ 305 µM) | 70 µg/mL (≈ 213 µM) | > 400 µg/mL | 30 µg/mL (≈ 91.4 µM) | 33 µg/mL (≈ 101 µM) | 150 µg/mL (≈ 457 µM) | – | – | – |
| NC1=NC2N=CC=NC2C(=O)N1CCOCP(=O)(O)O (configuration not stated) | 26.5 µg/mL (≈ 87.4 µM) | > 100 µg/mL | > 100 µg/mL | 150 µg/mL (≈ 495 µM) | 70 µg/mL (≈ 231 µM) | 150 µg/mL (≈ 495 µM) | 150 µg/mL (≈ 495 µM) | 70 µg/mL (≈ 231 µM) | 200 µg/mL (≈ 660 µM) | > 50 µg/mL | > 50 µg/mL | 70 µg/mL (≈ 231 µM) | – | – | – |
| CC(C)OP(=O)(COCCn1c(Br)nc2c(N)nc(N)nc21)OC(C)C | > 40 µg/mL | > 100 µg/mL | > 100 µg/mL | > 400 µg/mL | > 400 µg/mL | > 400 µg/mL | > 400 µg/mL | 300 µg/mL (≈ 665 µM) | > 400 µg/mL | 25 µg/mL (≈ 55.4 µM) | 20 µg/mL (≈ 44.3 µM) | > 400 µg/mL | – | – | – |
| Nc1cc2c(ncn2CCOCP(=O)(O)O)c(O)n1 | 2.9 µg/mL (≈ 10.1 µM) | – | – | 7 µg/mL (≈ 24.3 µM) | 4.5 µg/mL (≈ 15.6 µM) | 4 µg/mL (≈ 13.9 µM) | 7 µg/mL (≈ 24.3 µM) | 7 µg/mL (≈ 24.3 µM) | 150 µg/mL (≈ 520 µM) | 2 µg/mL (≈ 6.94 µM) | 1.5 µg/mL (≈ 5.2 µM) | 12 µg/mL (≈ 41.6 µM) | > 20 µg/mL | > 20 µg/mL | – |
| Nc1cc2c(ncn2CCOCP(=O)(O)O)c(N)n1 | 144 µg/mL (≈ 501 µM) | 30 µg/mL (≈ 104 µM) | 16 µg/mL (≈ 55.7 µM) | 70 µg/mL (≈ 244 µM) | 150 µg/mL (≈ 522 µM) | 100 µg/mL (≈ 348 µM) | 100 µg/mL (≈ 348 µM) | 70 µg/mL (≈ 244 µM) | 150 µg/mL (≈ 522 µM) | > 50 µg/mL | > 50 µg/mL | 70 µg/mL (≈ 244 µM) | 51 µg/mL (≈ 178 µM) | 78.5 µg/mL (≈ 273 µM) | – |
| Nc1ccn(CCOCP(=O)(O)O)c(=O)c1 | > 100 µg/mL | – | – | – | – | – | – | – | > 40 µg/mL | 100 µg/mL (≈ 403 µM) | > 100 µg/mL | – | > 100 µg/mL | > 100 µg/mL | EC50 (Human alphaherpesvirus 1 [14]): Not Active; EC50 (Human alphaherpesvirus 1 [15]): Not Active; EC50 (Human alphaherpesvirus 1 [16]): Not Active; EC50 (Human alphaherpesvirus 2 [17]): Not Active; EC50 (Human alphaherpesvirus 2 [18]): Not Active; EC50 (E6SM): Not Active; EC50 (Human alphaherpesvirus 1 [19]): Not Active |
| Nc1nc(=O)ccn1CCOCP(=O)(O)O | > 100 µg/mL | – | – | – | > 400 µg/mL | – | – | – | – | > 100 µg/mL | > 100 µg/mL | – | > 100 µg/mL | > 100 µg/mL | EC50 (Human alphaherpesvirus 1 [14]): Not Active; EC50 (Human alphaherpesvirus 1 [16]): Not Active; EC50 (Human alphaherpesvirus 2 [17]): Not Active; EC50 (Human alphaherpesvirus 2 [18]): Not Active; EC50 (E6SM): Not Active; EC50 (Human alphaherpesvirus 1 [19]): Not Active |
| Nc1nc(S)c2c(ncn2CCOCP(=O)(O)O)n1 | 31 µg/mL (≈ 102 µM) | > 100 µg/mL | > 100 µg/mL | – | > 100 µg/mL | – | – | – | > 100 µg/mL | > 50 µg/mL | > 50 µg/mL | > 100 µg/mL | > 100 µg/mL | > 100 µg/mL | – |
| Nc1nc2c(ncn2CCOCP(=O)(O)O)c(=O)[nH]1 [GS-438] | 0.0006 µg/mL (≈ 0.00207 µM) | – | 0.03 µg/mL (≈ 0.104 µM) | – | – | – | – | – | – | – | – | – | > 0.2 µg/mL | > 0.2 µg/mL | – |
| Nc1nc(N)c2ncn(CCOCP(=O)(O)O)c2n1 [PMEDAP] | 0.6 µg/mL (≈ 2.08 µM) | – | – | 2 µg/mL (≈ 6.94 µM) | 2 µg/mL (≈ 6.94 µM) | 2 µg/mL (≈ 6.94 µM) | 0.07 µg/mL (≈ 0.243 µM) | 0.07 µg/mL (≈ 0.243 µM) | 20 µg/mL (≈ 69.4 µM) | 10 µg/mL (≈ 34.7 µM) | 10 µg/mL (≈ 34.7 µM) | 0.2 µg/mL (≈ 0.694 µM) | 2.67 µg/mL (≈ 9.26 µM) | – | – |
